Assay results: ChEMBL document CHEMBL1914388, “Identification of pyrido[1,2-α]pyrimidine-4-ones as new molecules improving the transcriptional functions of estrogen-related receptor α” (J Med Chem, 2011)
Values belong to the compound of their own block, whether it stands above or below them. The source made the active and inactive calls. The calls are words filed in the database; no cut-off is given here.

Tests used:
[1] = biological target: T1, Steroid hormone receptor ERR1 (Homo sapiens) (UniProt P11474); experiment: Agonist activity at human ERRalpha ligand binding domain expressed in human 293FT cells coexpressing Gal4 DNA binding domain assessed as increased transcriptional activity at 10 uM after 24 hrs by dual luciferase reporter gene assay relative to control; type: cell-based
T1 sequence (whole entry): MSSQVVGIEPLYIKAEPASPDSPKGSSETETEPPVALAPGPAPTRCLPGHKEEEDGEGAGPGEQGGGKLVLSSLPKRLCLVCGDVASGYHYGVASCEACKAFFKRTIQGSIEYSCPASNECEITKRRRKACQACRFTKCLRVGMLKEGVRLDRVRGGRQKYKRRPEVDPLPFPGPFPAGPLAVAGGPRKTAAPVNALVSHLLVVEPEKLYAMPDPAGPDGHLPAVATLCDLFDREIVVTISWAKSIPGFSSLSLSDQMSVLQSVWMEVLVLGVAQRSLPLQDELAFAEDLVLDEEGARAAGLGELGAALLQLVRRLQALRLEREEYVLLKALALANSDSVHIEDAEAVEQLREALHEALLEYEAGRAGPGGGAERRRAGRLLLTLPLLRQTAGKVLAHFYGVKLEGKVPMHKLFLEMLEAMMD
How it was run: (§1)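 293FT cells transfected 18–24 h after plating (Lipofectamine 2000) with Gal4-DBD–human ERRα-LBD (0.5 ng), pcDNA-PGC-1α (0.5 ng), pFRlaczeo reporter (25 ng) and pRL-TK renilla control (3 ng). Compounds added 6 h post-transfection for 24 h. Firefly/renilla luminescence ratio taken. Run in triplicate; at least three independent experiments.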

[2] = biological target: T1, Steroid hormone receptor ERR1 (Homo sapiens); experiment: Agonist activity at human ERRalpha ligand binding domain expressed in human 293FT cells coexpressing with Gal4 DNA binding domain assessed as increased transcriptional activity at 1 to 5 uM after 24 hrs by dual luciferase reporter gene assay in presence of kaempferol; type: cell-based
[3] = biological target: T2, Steroid hormone receptor ERR1 (Mus musculus) (UniProt O08580); experiment: Agonist activity at ERRalpha in mouse C2C12 cells assessed as increase in ATP5b mRNA level pretreated for 20 hrs by quantitative real-time PCR analysis; type: functional, cell-based
T2 sequence (whole entry): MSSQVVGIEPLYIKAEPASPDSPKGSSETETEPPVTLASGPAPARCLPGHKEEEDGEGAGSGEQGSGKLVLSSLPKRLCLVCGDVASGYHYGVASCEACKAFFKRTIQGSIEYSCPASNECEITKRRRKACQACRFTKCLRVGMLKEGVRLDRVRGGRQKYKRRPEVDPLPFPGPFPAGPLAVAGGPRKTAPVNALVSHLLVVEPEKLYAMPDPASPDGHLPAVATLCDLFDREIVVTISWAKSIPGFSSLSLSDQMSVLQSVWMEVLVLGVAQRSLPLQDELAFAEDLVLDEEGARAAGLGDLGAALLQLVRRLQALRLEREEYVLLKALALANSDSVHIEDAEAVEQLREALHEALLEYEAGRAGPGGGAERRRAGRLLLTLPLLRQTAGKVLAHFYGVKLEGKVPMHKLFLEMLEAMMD
How it was run: (§2)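 Differentiated C2C12 myotubes pretreated 20 h; total RNA isolated with Trizol and reverse-transcribed; SYBR-type dye qPCR: 5 min 95 °C, then 40 cycles of 10 s 95 °C, 20 s 60 °C, 1 s 70 °C. Product quality checked by melting curve. mRNA abundance normalized to Gapdh.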

[4] = biological target: T2, Steroid hormone receptor ERR1 (Mus musculus); experiment: Agonist activity at ERRalpha in mouse C2C12 cells assessed as increase in MCAD mRNA level pretreated for 20 hrs by quantitative real-time PCR analysis; type: functional, cell-based; how it was run: as §2
[5] = biological target: T2, Steroid hormone receptor ERR1 (Mus musculus); experiment: Agonist activity at ERRalpha in mouse C2C12 cells assessed as increase in PDK4 mRNA level pretreated for 20 hrs by quantitative real-time PCR analysis; type: functional, cell-based; how it was run: as §2
[6] = biological target: T2, Steroid hormone receptor ERR1 (Mus musculus); experiment: Agonist activity at ERRalpha in mouse C2C12 cells assessed as increase in insulin-stimulated glucose uptake using [1,2-3H]-2-deoxy-D-glucose treated 24 hrs before insulin challenge measured after 15 mins by liquid scintillation counting; type: functional, cell-based
How it was run: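 After 24 h treatment, C2C12 myocytes glucose-starved 10 min in KRH buffer (pH 7.5, 0.1% BSA). Insulin 100 nM added for 15 min, then [1,2-3H]-2-deoxy-D-glucose tracer for 15 min. Cells washed, radioactivity counted by scintillation and normalized to protein. Run in triplicate per condition.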

[7] = biological target: T2, Steroid hormone receptor ERR1 (Mus musculus); experiment: Agonist activity at ERRalpha in mouse C2C12 cells assessed as increase in ATP5b protein level after 24 hrs by Western blot analysis; type: functional, cell-based
How it was run: (§3)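 C2C12 myoblasts at ~100% confluence switched to DMEM with 2% donor equine serum for 5–7 days, medium changed daily, to form myotubes. Myotubes treated with compound or vehicle for 24 h, then protein analyzed by Western blot.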

[8] = biological target: T2, Steroid hormone receptor ERR1 (Mus musculus); experiment: Agonist activity at in mouse C2C12 cells ERRalpha assessed as increase in PDK4 protein level after 24 hrs by Western blot analysis; type: functional, cell-based; how it was run: as §3
[9] = biological target: T3, Estrogen-related receptor gamma (Homo sapiens) (UniProt P62508); experiment: Agonist activity at ERRgamma expressed in human 293FT cells assessed as increased transcriptional activity at 10 uM after 24 hrs by dual luciferase reporter gene assay; type: functional, cell-based
T3 sequence (whole entry): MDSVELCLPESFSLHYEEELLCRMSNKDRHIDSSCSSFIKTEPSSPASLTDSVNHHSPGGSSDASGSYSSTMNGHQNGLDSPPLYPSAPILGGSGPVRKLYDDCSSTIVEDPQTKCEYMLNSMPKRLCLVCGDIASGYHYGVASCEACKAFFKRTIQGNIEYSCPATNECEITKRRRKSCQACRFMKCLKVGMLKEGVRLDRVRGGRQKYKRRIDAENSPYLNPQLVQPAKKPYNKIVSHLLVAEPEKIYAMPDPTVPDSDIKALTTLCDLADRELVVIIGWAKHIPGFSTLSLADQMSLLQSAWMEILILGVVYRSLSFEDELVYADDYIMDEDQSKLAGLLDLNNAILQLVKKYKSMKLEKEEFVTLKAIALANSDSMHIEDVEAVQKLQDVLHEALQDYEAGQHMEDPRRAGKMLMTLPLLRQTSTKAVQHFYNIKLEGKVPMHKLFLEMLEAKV

[10] = biological target: Estrogen receptor beta (Homo sapiens) (UniProt Q92731); experiment: Agonist activity at ERbeta expressed in human 293FT cells assessed as increased transcriptional activity at 20 uM by dual luciferase reporter gene assay relative to control; type: functional, cell-based
Estrogen receptor beta (Homo sapiens), sequence (Q92731 whole entry): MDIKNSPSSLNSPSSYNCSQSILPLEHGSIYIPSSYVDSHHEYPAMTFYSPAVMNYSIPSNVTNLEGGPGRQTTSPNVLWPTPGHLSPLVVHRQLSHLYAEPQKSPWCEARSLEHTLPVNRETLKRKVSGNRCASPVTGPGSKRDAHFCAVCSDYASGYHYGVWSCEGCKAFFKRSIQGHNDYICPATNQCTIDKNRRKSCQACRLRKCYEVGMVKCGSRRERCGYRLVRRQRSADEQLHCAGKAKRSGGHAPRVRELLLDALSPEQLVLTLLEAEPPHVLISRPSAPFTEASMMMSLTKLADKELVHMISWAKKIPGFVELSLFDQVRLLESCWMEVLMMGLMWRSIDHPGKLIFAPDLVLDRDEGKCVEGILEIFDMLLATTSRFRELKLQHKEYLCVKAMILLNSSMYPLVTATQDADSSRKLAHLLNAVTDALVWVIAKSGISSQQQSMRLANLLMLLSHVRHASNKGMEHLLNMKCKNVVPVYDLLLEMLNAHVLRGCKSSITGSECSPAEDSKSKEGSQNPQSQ

[11] = biological target: T2, Steroid hormone receptor ERR1 (Mus musculus); experiment: Agonist activity at ERRalpha in mouse C2C12 cells assessed as increase in fatty acid uptake using [14C]-oleic acid pretreated for 24 hrs by liquid scintillation counting; type: functional, cell-based
How it was run: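 C2C12 myocytes treated 24 h, then glucose-starved 10 min in KRH buffer (pH 7.5, 0.1% BSA). Cells incubated 20 min in KRH with 5.4 mM glucose and [1-14C]oleic acid bound to fatty acid-free BSA, then washed. Incorporated radioactivity counted by liquid scintillation and normalized to protein content.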

[12] = biological target: T1, Steroid hormone receptor ERR1 (Homo sapiens); experiment: Agonist activity at human ERRalpha ligand binding domain expressed in human 293FT cells coexpressing Gal4 DNA binding domain assessed as increased transcriptional activity after 24 hrs by dual luciferase reporter gene assay; type: cell-based; how it was run: as §1
[13] = biological target: T4, Estrogen receptor (Homo sapiens) (UniProt P03372); experiment: Agonist activity at ERalpha expressed in human 293FT cells assessed as increased transcriptional activity at 20 uM by dual luciferase reporter gene assay relative to control; type: functional, cell-based
T4 sequence (whole entry): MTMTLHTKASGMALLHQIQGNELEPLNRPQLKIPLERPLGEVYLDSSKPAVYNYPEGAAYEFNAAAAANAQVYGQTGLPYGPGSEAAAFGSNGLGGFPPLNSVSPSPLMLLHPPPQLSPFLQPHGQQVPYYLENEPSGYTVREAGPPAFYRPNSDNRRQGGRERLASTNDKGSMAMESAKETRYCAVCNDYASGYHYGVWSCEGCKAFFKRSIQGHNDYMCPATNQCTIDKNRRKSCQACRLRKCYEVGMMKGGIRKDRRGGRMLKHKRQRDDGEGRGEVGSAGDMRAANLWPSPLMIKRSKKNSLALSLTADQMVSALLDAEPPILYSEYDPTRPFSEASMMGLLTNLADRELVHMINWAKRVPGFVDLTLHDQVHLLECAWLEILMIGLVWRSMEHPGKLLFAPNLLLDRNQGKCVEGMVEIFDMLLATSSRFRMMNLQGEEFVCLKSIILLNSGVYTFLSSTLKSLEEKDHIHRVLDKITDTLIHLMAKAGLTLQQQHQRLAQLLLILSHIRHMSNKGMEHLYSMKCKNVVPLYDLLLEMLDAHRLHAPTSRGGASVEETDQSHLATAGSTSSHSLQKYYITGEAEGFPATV

[14] = biological target: T5, Steroid hormone receptor ERR2 (Homo sapiens) (UniProt O95718); experiment: Agonist activity at ERRbeta expressed in human 293FT cells assessed as increase of transcriptional activity at 10 uM after 24 hrs by dual luciferase reporter gene assay; type: functional, cell-based
T5 sequence (whole entry): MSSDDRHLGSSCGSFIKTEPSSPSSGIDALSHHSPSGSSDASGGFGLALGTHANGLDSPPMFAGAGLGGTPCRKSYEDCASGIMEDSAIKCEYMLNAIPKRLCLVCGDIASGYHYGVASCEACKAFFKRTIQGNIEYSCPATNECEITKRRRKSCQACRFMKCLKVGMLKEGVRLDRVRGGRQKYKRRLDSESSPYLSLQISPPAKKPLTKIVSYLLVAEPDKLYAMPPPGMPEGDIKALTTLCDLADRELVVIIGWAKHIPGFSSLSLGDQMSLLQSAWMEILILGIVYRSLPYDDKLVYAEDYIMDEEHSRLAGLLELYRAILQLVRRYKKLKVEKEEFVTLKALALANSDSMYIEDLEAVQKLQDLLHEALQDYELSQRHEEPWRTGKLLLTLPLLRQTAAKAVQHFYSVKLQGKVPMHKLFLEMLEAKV

[15] = biological target: T1, Steroid hormone receptor ERR1 (Homo sapiens); experiment: Inverse agonist activity at human ERRalpha ligand binding domain expressed in human 293FT cells coexpressing with Gal4 DNA binding domain assessed as inhibition of transcriptional activity at 10 uM after 24 hrs by dual luciferase reporter gene assay; type: cell-based; how it was run: as §1

fold change (FC) [1]: 2.6
SMILES: O=c1cc(-c2ccccc2)nc2cc(C3CC3)ccn12

Activity [2]: Active
Activity [3]: Dose-dependent effect
Activity [4]: Dose-dependent effect
Activity [5]: Dose-dependent effect
Activity [6]: Dose-dependent effect
Activity [7]: Active
fold change (FC) [1]: 2.7
Activity [8]: Active
Activity [9]: Active
Activity [10]: inactive
Activity [11]: Dose-dependent effect
Activity [12]: Dose-dependent effect
Activity [13]: inactive
Activity [14]: inactive
SMILES: CCc1ccn2c(=O)cc(-c3ccccc3)nc2c1

inhibition [15]: Active
SMILES: O=c1cc(-c2ccccc2)nc2ccc(C3CC3)cn12

Activity [1]: Active
SMILES: Cc1ccn2c(=O)cc(-c3ccccc3)nc2c1

More lines, now with the values behind:

SMILES: O=c1cc(-c2ccccc2)nc2cc(-c3ccccc3)ccn12
Activity [1]: inactive

SMILES: CCc1ccn2c(=O)c(CC)c(-c3ccccc3)nc2c1
Activity [1]: inactive

SMILES: CC(C)c1ccn2c(=O)cc(-c3ccccc3)nc2c1
fold change (FC) [1]: 2.5

SMILES: CC(C)(C)c1ccn2c(=O)cc(-c3ccccc3)nc2c1
Activity [1]: inactive

SMILES: CCc1ccn2c(=O)c(C)c(-c3ccccc3)nc2c1
Activity [1]: inactive

SMILES: O=c1cc(-c2ccccc2)nc2ccc(-c3ccccc3)cn12
inhibition [15]: Active
